Assay outcomes deposited in PubChem BioAssay by several laboratories.
In the library only some 0.4% were active in any assay of this set; here they are far more common.
ERp5 block – inhibitors of ERp5-driven insulin aggregation, primary screen, biochemical, turbidity, absorbance 650 nm, single point; 90 min; inhibition, % at 9.99 µM; Protein disulfide-isomerase A6 (Homo sapiens), Q15084; AID 651711, 2012; 0.05% of 350,000 active;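 active means mean replicate inhibition above about 25%, with every replicate also reaching it, limit read from the data, passing the limit was not always enough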
PDI inh – inhibitors of human PDI, primary screen, biochemical, turbidity, single point, plate reader. Protein disulfide-isomerase (Homo sapiens), P07237. PDI insulin aggregation turbidity, A650, 90 min. inhibition, % at 10 µM. 0.052% of 350,000 active. AID 588391, 2011;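 active means mean inhibition across replicates of 30% or more, whatever share of single replicates reach that level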
Target sequence (P07237 whole entry, looked up): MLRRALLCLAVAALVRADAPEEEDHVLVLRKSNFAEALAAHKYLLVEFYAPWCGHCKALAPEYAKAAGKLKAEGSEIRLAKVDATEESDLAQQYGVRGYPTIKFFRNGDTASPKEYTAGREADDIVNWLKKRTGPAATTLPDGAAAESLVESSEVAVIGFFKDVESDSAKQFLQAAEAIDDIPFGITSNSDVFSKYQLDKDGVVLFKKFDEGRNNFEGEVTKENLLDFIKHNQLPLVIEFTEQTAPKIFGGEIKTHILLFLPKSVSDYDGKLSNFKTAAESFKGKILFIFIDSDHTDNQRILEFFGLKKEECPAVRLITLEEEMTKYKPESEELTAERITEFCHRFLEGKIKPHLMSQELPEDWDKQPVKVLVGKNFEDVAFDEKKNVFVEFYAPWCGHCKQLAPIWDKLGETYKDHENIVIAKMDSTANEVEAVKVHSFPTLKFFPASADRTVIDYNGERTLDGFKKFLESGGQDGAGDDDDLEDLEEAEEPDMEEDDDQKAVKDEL
TbMetRS inhib – T. brucei MetRS inhibitors, primary screen, biochemical, luminescence. methionyl-tRNA synthetase (Trypanosoma brucei brucei). inhibition, % at 11.9 µM. purified T. brucei MetRS, ATP depletion, Kinase-Glo luminescence. 0.4% of 360,000 active;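 active means inhibition above a per-plate cutoff of the control wells' mean inhibition plus 3 SD, cut at about 5.5% in these data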;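 further: 0% = DMSO wells median and 100% = median of wells with control inhibitor compound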
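Dosing: 11.9 µM compound single dose, 0.9% DMSO; Assay system: purified T. brucei MetRS enzyme; Measured by: Kinase-Glo luciferase luminescence reporting remaining unconsumed ATP; Schedule: 15 min plus 2 h at 25 °C.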
TbMetRS confirm – T. brucei MetRS inhibitors, confirmation, biochemical, luminescence; inhibition, % at 11.9 µM; 93% of 1,400 active; shares compounds with TbMetRS inhib; T. brucei MetRS enzyme, luminescence (ATP depletion); in the data active means inhibition above about 7%
Jurkat tox – Jurkat T cell cytotoxicity, cytotoxicity control for T. brucei MetRS inhibitor project, luminescence, high throughput; shares compounds with TbMetRS inhib; Jurkat cells viability, ATP luminescence; inhibition, % at 8.3 µM; 12% of 1,400 active; AID 624413, 2012; in the data active means inhibition above about 15%;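 further: 0% = vehicle and 100% = reference inhibitor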
TbMetRS FP orth – T. brucei MetRS inhibitors, orthogonal assay for T. brucei MetRS inhibitor project, biochemical, fluorescence polarization; shares compounds with TbMetRS inhib; purified T. brucei MetRS; inhibition, % at 11.9 µM; 44% of 1,400 active; AID 651607, 2012; in the data active means inhibition above about 17%;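 further: 0% = vehicle wells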
* marks the source's active call; other numbers are inactive results; x = no result shown.

SMILES | ERp5 block | PDI inh | TbMetRS inhib | TbMetRS confirm | Jurkat tox | TbMetRS FP orth
C=CCn1c(Cc2ccccc2)n[nH]c1=S | 4.1 | -2.2 | -0.6 | x | x | x
COc1ccc2c3c([nH]c2c1)[C@H](CO)N(C(C)=O)CC31CCN(C(=O)CN2CCOCC2)CC1 | 0.3 | x | x | x | x | x
CN(CC(=O)Nc1ccccc1)CC(=O)Nc1ccc(F)cc1 | 0.9 | -3.1 | 0.1 | x | x | x
CNC[C@@H]1OCCCC[C@H](C)Oc2ccc(N)cc2C(=O)N([C@@H](C)CO)C[C@H]1C | -4.8 | x | x | x | x | x
Clc1ccc2[nH]c3c(NCCCN4CCOCC4)ncnc3c2c1 | x | -12.2 | 45.1* | 56.5* | 6.2 | 47.6*
O=C(Nc1ccccc1F)N1CC(=O)N2[C@H](C1)[C@H](c1ccc(C#CC3CCCC3)cc1)[C@@H]2CO | -1.2 | x | x | x | x | x
Cc1noc(C)c1COC(=O)Cc1ccc(Cl)cc1 | x | 8.9 | -0.3 | x | x | x
C[C@H](CO)N1C[C@H](C)[C@@H](CN(C)S(=O)(=O)c2ccc(Cl)cc2)Oc2ccc(N(C)C)cc2C1=O | 2.1 | x | x | x | x | x
CN(C)c1ccc(NC(=O)Cn2cc3c(n2)CCCC3)cc1 | 3.1 | x | 15.9* | 15.8* | 20.6* | 4.1
CCS(=O)(=O)NCC[C@H]1CC[C@H](NC(=O)C2CCCC2)[C@@H](CO)O1 | 3.1 | x | x | x | x | x
Cc1ccc(NC(=O)CCNS(=O)(=O)c2ccc(Br)s2)cc1 | -3.0 | -1.5 | 17.7* | 39.8* | -0.6 | 23.8*
N=c1c2c(ncn1Cc1ccco1)Oc1cc(O)ccc1C2c1ccccc1 (configuration not stated) | -3.2 | 6.1 | 0.1 | x | x | x
CCOC(=O)C(/C=C(\C#N)C(=O)OCC)=C(/N)N1CCN(c2ccc(OC)cc2)CC1 | x | -11.9 | 21.8* | 42.8* | 2.9 | 12.7
COc1ccc2[nH]c3c(NCCC4=CCCCC4)ncnc3c2c1 | -1.1 | -0.9 | 17.8* | 39.9* | 51.5* | 30.8*
CN(C)C(=O)[C@@H]1[C@@H](CO)[C@@H]2Cn3c(ccc(C4=CCCCC4)c3=O)[C@H]1N2Cc1ccccc1 | 2.4 | x | x | x | x | x
COc1ccc(OCc2cc(C(=O)NCc3nc(C)cs3)no2)c(Cl)c1 | 1.0 | 0.3 | 6.2* | 29.2* | 1.3 | 20.9*
C[C@@H]1CN([C@H](C)CO)S(=O)(=O)c2ccc(-c3cccnc3)cc2O[C@@H]1CN(C)C(=O)CC1CC1 | 1.5 | x | x | x | x | x
COc1ccc(NC(=O)N(C)C[C@@H]2Oc3cc(-c4ccc(C)cc4)ccc3S(=O)(=O)N([C@@H](C)CO)C[C@@H]2C)cc1 | 0.6 | x | x | x | x | x
Cc1[nH]c(C)c(S(=O)(=O)Nc2cccc(Cl)c2C)c1C(=O)N1CCCC1 | -3.4 | 5.9 | 4.9 | x | x | x
C[C@H]1CN([C@@H](C)CO)C(=O)Cc2cc(NC(=O)c3ccncc3)ccc2O[C@H]1CN(C)S(=O)(=O)c1ccc(F)cc1 | -2.8 | x | x | x | x | x
Cc1cc(C(=O)Nc2cccc3c2O[C@@H](CN(C)S(=O)(=O)c2ccc(Cl)cc2)[C@@H](C)CN([C@@H](C)CO)C3=O)n(C)n1 | 26.0* | x | x | x | x | x
Cc1ccc(S(=O)(=O)Nc2ccc3c(c2)C(=O)N([C@H](C)CO)C[C@@H](C)[C@H](CN(C)Cc2ccc(-c4ccccc4)cc2)O3)cc1 | -9.7 | x | x | x | x | x
CS(=O)(=O)N1[C@@H]2Cn3c(ccc(-c4ccc(F)cc4)c3=O)[C@H]1[C@@H](C(=O)N1CCOCC1)[C@@H]2CO | -0.9 | x | x | x | x | x
CCOc1ccc2[nH]c(=O)c(CN(CCCN3CCOCC3)C(=O)Nc3ccc(F)cc3)cc2c1 | 4.9 | 3.0 | 0.2 | x | x | x
COCC#Cc1cnc2c(c1)C(=O)N([C@@H](C)CO)C[C@@H](C)[C@@H](CN(C)C(=O)NC1CCCC1)O2 | -14.7 | x | x | x | x | x
COc1ccc(OCC(=O)Nc2ccc(S(=O)(=O)N3CCOCC3)cc2)cc1 | x | -7.1 | 0.1 | x | x | x
CCN1CCN(CCCOc2ccc(Cl)cc2Br)CC1 | 0.8 | -4.0 | 7.7* | 12.5* | 7.8 | 5.8
